Reference: PMC11059122 (iScience, 2024)
Read-outs that look alike come from different tables or passages of the source.

Assays:
[1] = system: p53 WT cell lines; details: read-out: IC50 in cellular viability assays of p53 WT cell lines; cited from earlier work
[2] = system: MCL1 in OCI-AML3 cells; assay: MCL1 levels in OCI-AML3 cells; format: cell-based, human; details: OCI-AML3, 1 μM each, 4 h, Western blot
Outline: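 OCI-AML-3 cells (RPMI 1640 + 20% FBS) exposed to test compound, venetoclax, or both co-dosed; sampled 4 h post treatment. RIPA lysis 30 min at 4°C, centrifugal clarification, BCA protein assay, reducing SDS-PAGE, immunoblot with extended-duration chemiluminescent substrate; bands quantified by densitometry. Mean ± standard deviation.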

[3] = system: MM.1S cells; assay: MM.1S cell viability; format: cell-based, human
[4] = system: RKO cells; assay: RKO cell viability; format: cell-based; details: Homo sapiens, 72 h, read-out: RKO IC50
[5] = system: RKO-E6 cells; assay: RKO-E6 cell viability; format: cell-based, human
[6] = system: p53 in MM.1S cells; assay: Time course of p53 levels in MM.1S cells; format: cell-based, human; details: for maximum increase of p53 above DMSO-treated cells: time course 2-24 h
Outline: (§1)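 MM.1S cells (RPMI 1640, 10% FBS, 1% L-glutamine) treated with test compound and sampled over a time course. Lysis in RIPA 30 min at 4°C, centrifugal clarification, BCA normalisation, reducing SDS-PAGE and immunoblot for p53 and p21. Chemiluminescent detection, densitometric band quantification; signal relative to DMSO-treated cells, mean ± standard deviation.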

[7] = system: p21 in MM.1S cells; assay: Time course of p21 levels in MM.1S cells; format: cell-based, human; details: time course 2-24 h
Outline: as §1

[8] = system: MRC5 cells; assay: MRC5 live-cell imaging; format: cell-based, human; details: 1 μM
Outline: (§2)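 IncuCyte S3 real-time growth, 4× objective: MRC5 (EMEM + 10% FBS, 4,000 cells/well) or MM.1S (RPMI 1640 + 10% FBS, 24,000 cells/well) seeded overnight, then exposed to test compound, idasanutlin or DMSO. Images every 6 h for 120 h from treatment start; growth expressed as phase object confluence.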

[9] = system: MM.1S cells; assay: MM.1S live-cell imaging; format: cell-based, human; details: 1 μM, 5 days
Outline: as §2

[10] = biological target: recombinant human USP7 (Homo sapiens, UniProt Q93009); assay: In vitro USP7 activity assay; format: biochemical
Sequence of recombinant human USP7 (Q93009 whole entry): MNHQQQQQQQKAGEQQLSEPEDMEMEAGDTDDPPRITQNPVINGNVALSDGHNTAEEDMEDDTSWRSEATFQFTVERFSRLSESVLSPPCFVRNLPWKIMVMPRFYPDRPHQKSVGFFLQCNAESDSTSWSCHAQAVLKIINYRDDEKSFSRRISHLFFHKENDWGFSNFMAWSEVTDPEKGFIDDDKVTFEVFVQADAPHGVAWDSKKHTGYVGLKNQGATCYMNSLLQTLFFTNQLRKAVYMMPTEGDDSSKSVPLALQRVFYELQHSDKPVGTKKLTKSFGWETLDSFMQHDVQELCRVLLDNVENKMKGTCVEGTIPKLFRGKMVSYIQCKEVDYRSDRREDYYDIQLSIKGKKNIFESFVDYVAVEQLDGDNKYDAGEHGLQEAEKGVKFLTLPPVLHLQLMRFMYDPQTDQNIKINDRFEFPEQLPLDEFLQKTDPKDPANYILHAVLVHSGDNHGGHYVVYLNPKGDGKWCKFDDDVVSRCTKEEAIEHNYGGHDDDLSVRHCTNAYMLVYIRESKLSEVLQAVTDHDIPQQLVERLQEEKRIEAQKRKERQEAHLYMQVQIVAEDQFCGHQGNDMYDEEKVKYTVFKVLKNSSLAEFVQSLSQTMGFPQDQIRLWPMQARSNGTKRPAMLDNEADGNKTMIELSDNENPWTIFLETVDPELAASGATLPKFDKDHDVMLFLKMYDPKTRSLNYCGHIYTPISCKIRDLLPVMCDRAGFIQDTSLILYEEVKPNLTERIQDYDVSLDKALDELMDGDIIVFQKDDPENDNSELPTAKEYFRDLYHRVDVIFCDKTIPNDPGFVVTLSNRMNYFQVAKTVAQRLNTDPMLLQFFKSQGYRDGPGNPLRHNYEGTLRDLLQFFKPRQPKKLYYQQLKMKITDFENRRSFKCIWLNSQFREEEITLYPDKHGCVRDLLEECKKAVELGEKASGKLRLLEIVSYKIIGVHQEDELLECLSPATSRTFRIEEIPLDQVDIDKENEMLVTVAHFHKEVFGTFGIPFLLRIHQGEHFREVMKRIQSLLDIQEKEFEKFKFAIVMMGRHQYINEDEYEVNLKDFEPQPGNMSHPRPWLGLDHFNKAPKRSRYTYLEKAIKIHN
Outline: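 Test compound, 4-fold 10-point series from 2.5 µM top, pre-incubated 30 min at room temperature with 167 pM Sf21-baculovirus-expressed human USP7 in 20 mM HEPES pH 7.3, 150 mM NaCl, 1 mM TCEP, 125 µg/mL BSA, 0.4% DMSO. Ubiquitin-rhodamine added to 160 nM final; reaction 90 min at room temperature, acetic acid stop. Fluorescence 485/520 nm. % inhibition vs DMSO and no-enzyme controls; IC50 from curve fit; triplicate.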

[11] = system: p53 levels in MM.1S cells; assay: Meso Scale Discovery total p53 assay in MM.1S cells; format: cell-based; details: Homo sapiens, MM1.S, 4 h, read-out: MM.1S p53 EC50
Outline: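 MM.1S cells plated at 1×10⁶/well overnight, then exposed 4 h to test compound, 4-fold 9-point series spanning 20 µM to 0.0003 µM, or DMSO (0.1% final). Total p53 in whole-cell lysate measured by Meso Scale Discovery immunoassay kit. p53 signal plotted against concentration and fitted for EC50.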

[12] = system: 44 DUBs (DUBprofiler panel); assay: DUB selectivity profiling; format: biochemical; details: 10 μM compound
[13] = system: p53 WT cell lines; assay: Cellular viability assays of p53 WT cell lines; format: cell-based; details: read-out: IC50 in cellular viability assays of p53 WT cell lines
[14] = system: MM.1S tumors; assay: MM.1S cell-line-derived xenograft mouse model; format: in vivo
Outline: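 Female CB-17 SCID mice (6-9 wk, 18-23 g) implanted s.c. in right flank with 5×10⁶ MM.1S cells in PBS/Matrigel 50/50. Randomised at mean tumour ~105 mm³; test compound by oral gavage; tumour and body weight measured twice weekly. Final-day urine at three intervals, diluted 1:50, mouse MIC-1 ELISA (OD450 minus OD570, standard curve). Tumours harvested 2 h post last dose, RIPA-homogenised, p53/p21 Western blot.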

[15] = system: MV4-11 tumors; assay: MV4-11 cell-line-derived xenograft mouse model; format: in vivo; details: for tumor growth inhibition: MV4-11 tumors, oral, 24 days
Outline: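 Female CB-17 SCID mice (6-9 wk, 18-23 g) implanted s.c. in right flank with 10×10⁶ MV4-11 cells in PBS/Matrigel 50/50. Oral gavage dosing; tumour and body weight twice weekly. Final-day urine collected at three intervals, diluted 1:50, mouse MIC-1 ELISA (OD450 minus OD570, standard curve). Tumours removed 4 h after last dose, RIPA-homogenised, p53 and p21 by Western blot.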

[16] = MM.1S CDX, 2 h post final dose, Western blot
[17] = MV4-11 CDX, 4 h post final dose, Western blot

## CC(=O)c1cc([N+](=O)[O-])c(Sc2ccc(F)cc2F)s1 [P22077]
[1]
  IC50: > 1 µM

## CC1(C)CCC(CN2CCN(c3ccc(C(=O)NS(=O)(=O)c4ccc(NCC5CCOCC5)c([N+](=O)[O-])c4)c(Oc4cnc5[nH]ccc5c4)c3)CC2)=C(c2ccc(Cl)cc2)C1 [Venetoclax]
[2]
  effect on MCL1 levels: increase in MCL1 levels

## COc1cc(C(=O)O)ccc1NC(=O)[C@@H]1N[C@@H](CC(C)(C)C)[C@](C#N)(c2ccc(Cl)cc2F)[C@H]1c1cccc(Cl)c1F [Idasanutlin, reference compound]
[3]; three days, CTG
  inhibition of MM1.S cell viability compared with FX1-5303: equipotently
[4]
  IC50: 0.17 µM
[5]
  shift of IC50 in RKO-E6 cells relative to the parental RKO cell line: over 50 fold
[6]
  p53 elevation after 24h of treatment: approximately 14 fold
  maximum increase of p53 above DMSO-treated cells: approximately 20 fold
[7]
  maximum increase of p21 above DMSO-treated cells: ~80 fold
[8]
  increase in cell confluency over the 5-day time course: less than 10%
[9]
  growth of the MM.1S cancer cell line: fully inhibited growth

## O=C1CCC(=O)N1Cc1cc2nccc(-c3cc(Cl)cc4c3N([C@@H]3CNC5(CCC5)C3)CCC4)c2s1 [FX1-5303, (S)-1-((7-(6-chloro-1-(5-azaspiro[3.4]octan-7-yl)-1,2,3,4-tetrahydroquinolin-8-yl)thieno[3,2-b]pyridin-2-yl)methyl)pyrrolidine-2,5-dione]
[10]
  IC50: 0.00029 µM
[11]
  EC50: 0.0056 µM
[3]; Homo sapiens, MM1.S, 72 h, read-out: MM.1S viability IC50
  IC50: 0.015 µM
[4]
  IC50: 3.4 µM
[5]
  shift of IC50 in RKO-E6 cells relative to the parental RKO cell line: essentially unchanged
[12]
  inhibition in a panel of 44 DUBs: only USP7 was inhibited
[6]
  time of peak p53 levels after treatment: 2 to 6 h
  p53 elevation after 24h of treatment: returns nearly to basal levels
  maximum increase of p53 above DMSO-treated cells: approximately 3 fold
[7]
  maximum increase of p21 above DMSO-treated cells: ~6 fold
[8]
  increase in cell confluency over the 5-day time course: increased monotonically
[9]
  growth of the MM.1S cancer cell line: fully inhibited growth
[13]
  IC50: < 0.05 µM
[14]; [16]
  p21 levels in tumors vs untreated mice: significantly higher
  p53 levels in tumors: elevated
[14]; MM.1S CDX, day 24, three time periods, ELISA
  MIC-1 in urine: elevated levels
[14]; MM.1S and MV4-11 CDX mouse models, oral dosing
  tolerability: generally well-tolerated
[14]; MM.1S tumors, 30 mg/kg twice daily, oral, 24 days
  tumor growth inhibition: 95%
[15]; [17]
  p21 levels in tumors vs untreated mice: significantly higher
  p53 levels in tumors: elevated
[15]; MV4-11 CDX, day 24, three time periods, ELISA
  MIC-1 in urine: elevated levels
[15]; 30 mg/kg twice daily
  tumor growth inhibition: 68%
[15]; 40 mg/kg twice daily
  tumor growth inhibition: 72%
